Results on 1 compound are retold here after publication PMC4539048 (Science translational medicine, 2015).

The test system of data set [1] is 9 strains of P. falciparum. Kind of data set: In vitro blood-stage activity on 9 strains of P. falciparum. It counts as cell-based. The settings on record: Plasmodium falciparum, read-out: EC50 range over all tested strains. An outline of the steps: (§1)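 SYBR-green growth assay on P. falciparum 3D7 and drug-resistant lines, including chloroquine- and pyrimethamine-resistant parasites, cultured in RPMI-1640 with 0.5% Albumax-II. At least triplicate data per concentration. EC50 from the log(inhibitor) vs response variable-slope (four-parameter) fit by nonlinear least squares, reported with 95% confidence intervals of the fit.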

The next data set has as its system P. falciparum Dd2. Type of data set: cell-based. The conditions noted are these: Dd2, 3xEC50.
The test system of the next data set is P. falciparum gametes. Kind of data set: Dual gamete formation assay. Type of data set: cell-based.
For data set [2], the system named is P. falciparum stage V oocyst. Kind of data set: Oocyst formation in mosquitoes.
Data set [3] in a line: Stability in hepatic microsomes and cryopreserved hepatocytes. Type of data set: in vitro ADME. The conditions noted are these: across species.
The test system of data set [4] is micronucleated polychromatic erythrocytes. Kind of data set: Oral bone marrow micronucleus test. The settings on record: male CD1 mice. It counts as in vivo.
For the next data set, the system named is P. falciparum 3D7. Kind of data set: In vitro P. falciparum 3D7 growth inhibition. Type of data set: cell-based. The settings on record: Plasmodium falciparum, 3D7, read-out: P. falciparum 3D7 growth inhibition EC50. An outline of the steps:
as §1

The nature of data set [5]: Chemical and physical stability. It counts as physicochemical.
The test system of data set [6] is rabbit cardiac ventricular wedge. Kind of data set: Rabbit cardiac ventricular wedge assay.

Converted amounts (≈) assume the structure as drawn.

Usually EC50 stands for the concentration giving half of the maximal effect. The term inhibition denotes the share of the control response that was lost under treatment. Regarding `Cc1cc(Nc2ccc(S(F)(F)(F)(F)F)cc2)n2nc(C(C)(F)F)nc2n1` [DSM265, 2-(1,1-difluoroethyl)-5-methyl-[N-[4-(pentafluorosulfanyl)phenyl]1,2,4]triazolo[1,5-a]pyrimidin-7-amine], the EC50 was 1 to 4 ng/mL (≈ 2.41 to 9.63 nM) in [1] and 1.8 ng/mL (≈ 4.33 nM) with P. falciparum 3D7. The “MIR, range over two independent studies” value in the data set on P. falciparum Dd2 was 2×10^5–2×10^7 parasites. Besides, the “EC50, dual gamete formation assay” value with P. falciparum gametes is “inactive”. Moreover, the inhibition at 1 µg/mL in data set [2] (Plasmodium falciparum, read-out: inhibition of oocyst formation) is 38%. Further, the “inhibition of oocyst formation at unbound concentration” value in data set [2] (at 0.001 μg/mL unbound (human plasma fraction unbound)) was found to be 38% at 0.001. Besides, in data set [3], the “degradation in hepatic microsomes and cryopreserved hepatocytes” value is recorded as “minimal degradation”. Besides, the micronucleated polychromatic erythrocytes entry in data set [4] is reported as “no increase”. Besides, in [5], the “stability of solutions subjected to simulated sunlight” value is “degradation”. The “chemical stability in the solid state” value in data set [5] (30°/65% relative humidity for up to 24 months) is given as “chemically stable”. In addition, the “QT and Tp-e interval” value in data set [6] (at 1 or 0.5 Hz) was “did not cause any significant prolongation”. The “Torsade de Pointes (TdP)-type arrhythmias” value in [6] (tested up to 5 μg/mL) is “no Torsade de Pointes (TdP)-type arrhythmias were observed”.
